In ChEMBL document CHEMBL1127520, “N-omega-fluoroalkyl analogs of (1R)-2 beta-carbomethoxy-3 beta-(4-iodophenyl)-tropane (beta-CIT): radiotracers for positron emission tomography and single photon emission computed tomography imaging of dopamine transporters” (J Med Chem, 1994) one finds Ki and Count/h data, which are given here for nine molecules.

For test [1], the target named is Sodium-dependent dopamine transporter (Rattus norvegicus, UniProt P23977). Description: Binding affinity for dopamine transporters in rat brain tissue. It counts as tissue-based. An outline of the steps:
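Crude membrane fraction from rat corpus striatum homogenate. Nonspecific binding defined with 30 μM methylphenidate. Each agent tested at six concentrations in duplicate. Concentration-inhibition curves computer-fit for IC50 ± SEM, converted to Ki = IC50/(1 + [L/Kd]).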

Test [2] has as its system Rattus norvegicus. Description: The compound was evaluated for its behavioral activity i.e., locomotor arousal in rat for a dose of 3 mg/kg in time interval of 2 hours. It counts as functional. The essentials:
(§1)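 Adult male Sprague-Dawley rats (150-200 g), 3-7 per group, given agent ip in saline containing DMSO; vehicle controls received saline/DMSO. Locomotion counted in an electronic activity monitor, reported as mean ± SEM counts/hour for 0-1, 1-2 and 2-3 h. Comparison by ANOVA, then post-hoc t tests against vehicle.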

The test system of test [3] is Rattus norvegicus. Description: The compound was evaluated for its behavioral activity i.e., locomotor arousal in rat for a dose of 1 mg/kg in time interval of 2 hours. It counts as functional. An outline of the steps: as §1
Test [4] concerns Rattus norvegicus. The test can be described thus: The compound was evaluated for its behavioral activity i.e., locomotor arousal in rat for a dose of 0.3 mg/kg in time interval of 1 hour. It counts as functional. An outline of the steps:
as §1

Test [5] relates to Rattus norvegicus. Description: The compound was evaluated for its behavioral activity i.e., locomotor arousal in rat for a dose of 1 mg/kg in time interval of 1 hour. It counts as functional. The essentials: as §1
In test [6] the test system is Rattus norvegicus. The test can be described thus: The compound was evaluated for its behavioral activity i.e., locomotor arousal in rat for a dose of 0.3 mg/kg in time interval of 3 hours. It counts as functional. An outline of the steps:
as §1

For test [7], the system named is Rattus norvegicus. Description: The compound was evaluated for its behavioral activity i.e., locomotor arousal in rat for a dose of 1 mg/kg in time interval of 3 hours. It counts as functional. The essentials:
as §1

Test [8] relates to Rattus norvegicus. The test can be described thus: The compound was evaluated for its behavioral activity i.e., locomotor arousal in rat for a dose of 3 mg/kg in time interval of 3 hours. It counts as functional. The essentials: as §1
Test [9] has as its system Rattus norvegicus. The test can be described thus: The compound was evaluated for its behavioral activity i.e., locomotor arousal in rat for a dose of 0.3 mg/kg in time interval of 2 hours. It counts as functional. The essentials: as §1
The test system of test [10] is Rattus norvegicus. The test can be described thus: The compound was evaluated for its behavioral activity i.e., locomotor arousal in rat for a dose of 3 mg/kg in time interval of 1 hour. It counts as functional. The essentials:
as §1

The subject of test [11] is Rattus norvegicus. Description: The compound was evaluated for its behavioral activity i.e., locomotor arousal in rat for a dose of 1 mg/kg in time interval of 3 hours, expressed as mean =/- SEM activity. It counts as functional. The essentials:
as §1

Some results are limits rather than exact numbers.

Sequence of Sodium-dependent dopamine transporter (P23977 whole entry): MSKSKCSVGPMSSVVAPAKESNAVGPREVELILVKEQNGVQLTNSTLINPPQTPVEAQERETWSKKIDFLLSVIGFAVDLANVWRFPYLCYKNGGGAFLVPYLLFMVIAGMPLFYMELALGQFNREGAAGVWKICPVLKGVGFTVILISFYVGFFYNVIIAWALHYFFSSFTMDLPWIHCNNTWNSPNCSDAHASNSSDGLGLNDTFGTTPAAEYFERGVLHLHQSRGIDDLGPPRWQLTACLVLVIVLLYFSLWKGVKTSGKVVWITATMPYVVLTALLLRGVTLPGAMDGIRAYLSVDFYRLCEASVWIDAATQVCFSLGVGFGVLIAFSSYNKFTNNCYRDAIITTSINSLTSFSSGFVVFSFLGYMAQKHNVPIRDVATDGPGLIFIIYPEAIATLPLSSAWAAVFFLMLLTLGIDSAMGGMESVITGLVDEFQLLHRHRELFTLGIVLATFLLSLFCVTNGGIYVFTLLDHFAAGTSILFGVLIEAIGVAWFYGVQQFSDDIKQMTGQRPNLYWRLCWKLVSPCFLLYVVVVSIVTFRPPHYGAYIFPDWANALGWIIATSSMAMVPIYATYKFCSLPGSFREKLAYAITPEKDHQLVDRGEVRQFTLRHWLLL

For “(2S,5R)-8-(3-Fluoro-propyl)-3-(4-trimethylstannanyl-phenyl)-8-aza-bicyclo[3.2.1]octane-2-carboxylic acid isopropyl ester”, the Ki in [1] was over 10000 nM.
Consider `COC(=O)[C@H]1C(c2ccc(I)cc2)C[C@H]2CCC1N2CCCF` (stereo partly drawn), for which the Count/h in test [2] is reported as under 2109; in test [3], under 1071; in test [4], 759; in test [5], under 1943; in test [6], 210; in [7] it was under 325. The Count/h in test [8] is listed as under 1410; in test [9], 403; in test [10], under 3791. In test [1], this molecule registered a Ki of 3.5 nM.
As to “(2S,5R)-8-(2-Fluoro-ethyl)-3-(4-trimethylstannanyl-phenyl)-8-aza-bicyclo[3.2.1]octane-2-carboxylic acid methyl ester”, the Ki in test [1] was over 10000 nM.
As to `COC(=O)[C@H]1C(c2ccc(I)cc2)C[C@H]2CCC1N2C` (stereo partly drawn), the Count/h in [3] is reported as under 9990; in [5], under 6820; in test [7], under 9710. Affinity in test [1] was put at a Ki of 1.4 nM.
For `COC(=O)[C@H]1C(c2ccc(I)cc2)C[C@H]2CCC1N2CCF` (stereo partly drawn), the Count/h in [2] is under 7796; in test [3] it was under 4200; in test [4], under 2030; in [5], under 4180; in test [6], under 3459; in [8], under 7562. The Count/h was under 2945 in [9], under 4400 in test [11] and under 6898 in test [10]. Affinity in test [1] was put at a Ki of 4 nM.
Turning to `CC(C)OC(=O)[C@@H]1C2CC[C@H](C[C@@H]1c1ccc(I)cc1)N2CCF`, the Ki in [1] turned out to be 4.4 nM. This lies in the single-digit nanomolar range.
As for `COC(=O)[C@@H]1C2CC[C@@H](C[C@@H]1OC(=O)c1ccccc1)N2C` (single isomer, unassigned) [COCAINE], the Count/h in [2] is given as under 712; in test [3] it was under 1960; in test [5], under 14940; in test [10], under 15710.
`CC(C)OC(=O)[C@@H]1C2CC[C@H](C[C@@H]1c1ccc(I)cc1)N2CCCF` gave a Ki in test [1] of 1.2 nM. That is a single-digit nanomolar value.
Molecule “(2S,5R)-8-(3-Fluoro-propyl)-3-(4-trimethylstannanyl-phenyl)-8-aza-bicyclo[3.2.1]octane-2-carboxylic acid methyl ester” returned a Ki in [1] of over 10000 nM.
